Measured values collected from several papers.
Each line is one published result; the experiments were not run side by side.
Observed: cell growth or viability

CC(=NNC(=O)c1ccncc1)c1ccc(Nc2nnc(-c3ccc(Cl)cc3)c3ccccc23)cc1
cell death (HepG2; MTT; 0.156 µM): 17.1%

CNc1ncc2c(/C=C/C(=O)N3CCC(OC)CC3)nn(CC(OC)OC)c2n1
EC50 (OE33; resazurin; 5 days): > 30 µM

CC(C)(C)c1cnc(CSc2cnc(NC(=O)C3CCN(CCCCCCCCSc4cccc5c4C(=O)N(C4CCC(=O)NC4=O)C5=O)CC3)s2)o1 (stereo not shown)
viability (HH; CCK-8; 0.15 µM): 16.5%

O=C(Nc1ccc(Oc2nnc(-c3ccc(Cl)cc3)c3ccccc23)cc1)c1ccccc1
cell death (HepG2; MTT; 78 nM): 3.97%

CC(C)(C)c1cnc(CSc2cnc(NC(=O)C3CCN(C(=O)CCCSc4cccc5c4C(=O)N(C4CCC(=O)NC4=O)C5=O)CC3)s2)o1 (stereo not shown)
viability (HH; CCK-8; 0.2 µM): 96.7%

CNc1ncc2c(/C=C/C(=O)N3CCCC(OC)C3)nn(Cc3cccc(C)c3)c2n1 (stereo not shown)
EC50 (OE33; resazurin; 5 days): 17.6 µM

O=C(Nc1ccc(Oc2nnc(-c3ccc(Cl)cc3)c3ccccc23)cc1)c1cccc([N+](=O)[O-])c1
cell death (HepG2; MTT; 10 µM): 93.8%

CNc1ncc2c(/C=C/C(=O)N3CCC(c4ccccc4)CC3)nn(CC3CCCC3)c2n1
EC50 (OE33; resazurin; 5 days): > 30 µM

O=C(C=Cc1ccccc1)Nc1ccc(Oc2nnc(-c3ccc(Cl)cc3)c3ccccc23)cc1
cell death (HepG2; MTT; 2.5 µM): 87.9%

CNc1ncc2c(/C=C/C(=O)N3CCC(OC)CC3)nn(CC3CCCO3)c2n1 (stereo not shown)
EC50 (OE33; resazurin; 5 days): > 30 µM

C=CC(=O)NC1CCN(c2ncc3ncnc(Nc4ccc(Oc5ccc6c(c5)ncn6C)c(C)c4)c3n2)CC1
EC50 (MKN-7): 0.00659 µM

CC(=NNC(=O)c1cccnc1)c1ccc(Nc2nnc(-c3ccc(Cl)cc3)c3ccccc23)cc1
cell death (HepG2; MTT; 0.312 µM): 6.41%

CCOC(=O)c1nn(-c2cccc(Cl)c2)/c(=N/N=C(\C)c2ccc(NC(=O)c3ccc(Cl)cc3)cc2)s1
viability (HepG2; MTT; 10 µM): 4.04%

CC(=NNC(=S)Nc1ccccc1)c1ccc(Nc2nnc(-c3ccc(Cl)cc3)c3ccccc23)cc1
cell death (HepG2; MTT; 0.312 µM): 0.861%

CC(C)(C)c1cnc(CSc2cnc(NC(=O)C3CCN(CCCCCCCSc4cccc5c4C(=O)N(C4CCC(=O)NC4=O)C5=O)CC3)s2)o1 (stereo not shown)
viability (HH; CCK-8; 0.15 µM): 76.7%

CNc1ncc2c(/C=C/C(=O)N3CCC(O)CC3)nn(CC3CCCC3)c2n1
EC50 (OE33; resazurin; 5 days): > 30 µM

CC(C)(C)c1cnc(CSc2cnc(NC(=O)C3CCN(CCCCCCCCSc4cccc5c4CN(C4CCC(=O)NC4=O)C5=O)CC3)s2)o1 (stereo not shown)
viability (HH; CCK-8; 1 nM): 97.4%

CC(=O)c1nn(-c2ccc(C)cc2)/c(=N/N=C(\C)c2ccc(NC(=O)c3ccccc3)cc2)s1
viability (HepG2; MTT; 1.25 µM): 5.9%

CNc1ncc2c(/C=C/C(=O)N3CCCC(N(C)C)C3)nn(CC3CCCC3)c2n1 (stereo not shown)
EC50 (OE33; resazurin; 5 days): 17.7 µM

CC(C)(C)c1cnc(CSc2cnc(NC(=O)C3CCN(C(=O)COCCOCCSc4cccc5c4C(=O)N(C4CCC(=O)NC4=O)C5=O)CC3)s2)o1 (stereo not shown)
viability (HH; CCK-8; 0.4 µM): 47.3%

COC1CCN(C(=O)/C=C/c2nn(CC3CCCC3)c3ncnc(N)c23)CC1
EC50 (OE33; resazurin; 5 days): > 30 µM

CC(=NNC(N)=S)c1ccc(Nc2nnc(-c3ccc(Cl)cc3)c3ccccc23)cc1
cell death (HepG2; MTT; 2.5 µM): 91.9%
